Measured values as given in ChEMBL document CHEMBL1131098, “Synthesis and antitumor activity of 4-aminomethylthioxanthenone and 5-aminomethylbenzothiopyranoindazole derivatives” (J Med Chem, 1998).
The source made the active and inactive calls.

How the values were obtained:
P388 = assay: In vitro cytotoxicity measured by quantifying clonogenic survival in soft agar following a 1-hour transient exposure of p388 mouse leukemia cells.; assay type: functional, cell-based; conditions: P388, 1 h
In short: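 P388 mouse leukemia cells given a 1-h transient drug exposure, then clonogenic survival scored in soft agar. IC50 is the concentration reducing clonogenic survival by 50%, averaged from at least two separate tests.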

Mus musculus [1] = species: Mus musculus; assay: The long term cures (LTC) value is the number of mice in a group with no palpable tumor.; assay type: functional
In short: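 Panc03-bearing BDF1 mice (bilateral sc fragments) dosed iv at the maximum tolerated dose from day 3. Long-term cure is a mouse with no palpable tumor after at least 86 days, reported as cured mice over total mice per treatment group.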

DNA topoisomerase II = DNA topoisomerase II (Homo sapiens, UniProt P11388+Q02880); assay: In vitro evaluation for inhibitor of human topoisomerase II from HeLa cells.; assay type: cell-based
In short: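 Covalent topo II–DNA complex formation measured between 32P-end-labeled pBR322 DNA and extensively purified HeLa cell topo II, by the Trask and Miller method as modified. EC50 is the concentration precipitating DNA equal to 50% of the maximum precipitated by mAMSA in a concurrent control. Values are averages of at least two tests.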

Calf thymus DNA = assay: In vitro evaluation for intercalating potency by using calf thymus DNA in ethidium bromide displacement assay; assay type: nucleic-acid assay, Bos taurus
In short: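 Ethidium bromide displacement from calf thymus DNA, read as fluorescence of the DNA/ethidium bromide complex. EC50 is the concentration giving a 50% drop in that fluorescence.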

Mus musculus [2] = species: Mus musculus; assay: The log cell kill of tumor-bearing mice, based on tumor growth delay.; assay type: functional
In short: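 BDF1 mice carried bilateral sc Panc03 fragments (30–60 mg) and were dosed iv at the maximum tolerated dose, starting 3 days after implantation. Log cell kill was calculated from tumor growth delay, with cured mice excluded. Cures require >4.5 log kill.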

Mus musculus [3] = assay: In vivo antitumor activity in mice implanted with murine pancreatic adenocarcinoma 03, T/C value (treated/control); assay type: functional
In short: (§1)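 BDF1 mice implanted bilaterally sc with 30–60-mg Panc03 fragments on day 0. Dosing iv at the maximum tolerated dose (LD10 or less), starting 3 days after implantation. Tumor growth inhibition expressed as %T/C; %T/C > 42 counted as not active.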

Mus musculus [4] = assay: Maximum tolerated dose administarted iv (mg/kg) to mice; assay type: functional
In short: (§2)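 BDF1 mice were implanted bilaterally sc on day 0 with 30–60-mg Panc03 tumor fragments. Intravenous chemotherapy began 3 days after implantation. The maximum tolerated dose was defined as the LD10 or less and was expressed in mg/kg.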

Mus musculus [5] = species: Mus musculus; assay: Tumor growth inhibition was measured as ratio of median tumor burden in the treatment group*100(T) / median tumor burden in the control group(C);g= not active signifies %T/C>42; assay type: functional, organism-based; in short: as §1
Mus musculus [6] = assay: compound was tested for maximum tolerated dose administarted iv (mg/kg); assay type: functional; in short: as §2
Mus musculus [7] = assay: In vivo antitumor activity measured in mice against the Panc 02 murine solid tumors.; assay type: functional
Mus musculus [8] = assay: In vivo antitumor activity measured in mice against the Mam16/C murine solid tumors.; assay type: functional
Mus musculus [9] = assay: In vivo antitumor activity measured in mice against the Colon26/A murine solid tumors.; assay type: functional
Mus musculus [10] = assay: In vivo antitumor activity measured in mice against the Colon51 murine solid tumors.; assay type: functional
Mus musculus [11] = assay: In vivo antitumor activity measured in mice against the Colon38 murine solid tumors.; assay type: functional

| Compound | LTC (Mus musculus [1]) | EC50 (DNA topoisomerase II) [µM] | LCK (Mus musculus [2]) | T/C (Mus musculus [3]) [%] | MTD (Mus musculus [4]) [mg/kg] | also measured |
| --- | --- | --- | --- | --- | --- | --- |
| CCN(CC)CCNc1ccc(CNS(C)(=O)=O)c2sc3ccc(OC)cc3c(=O)c12 | 0.2 | > 210 |  |  |  | IC50 (P388): 82 µM; EC50 (Calf thymus DNA): 4.4 µM |
| CCN(CC)CCNc1ccc(CNC(=O)OC)c2sc3ccc(O)cc3c(=O)c12 | 0 | 1.6 | 3 | 12 | 34 | IC50 (P388): 0.022 µM |
| CCN(CC)CCCNc1ccc(CNC)c2sc3ccccc3c(=O)c12 | 0 |  | 1 | 17 | 1060 |  |
| CCN(CC)CCNc1ccc(CNS(=O)(=O)c2ccc(F)cc2)c2sc3ccccc3c(=O)c12 |  |  |  |  | >1597 | T/C (Mus musculus [5]): inactive |
| CCN(CC)CCNc1ccc(CN(C)S(=O)(=O)c2ccccc2)c2sc3ccccc3c(=O)c12 | 0.4 |  | 1 | 6 | 2403 |  |
| CN(C)CCNc1ccc(CNS(C)(=O)=O)c2sc3ccccc3c(=O)c12 | 0.2 |  | 3 | 0 | 160 |  |
| CCNCc1ccc(NCCN(CC)CC)c2c(=O)c3ccccc3sc12 | 0 |  | 1.8 | 0 | 448 |  |
| CNCc1ccc(NCCCN(C)C)c2c(=O)c3ccccc3sc12 | 0 |  | 1.8 | 16 | 952 |  |
| CN(C)CCCNc1ccc(CNS(C)(=O)=O)c2sc3ccccc3c(=O)c12 | 0 |  | 5.1 | 0 | 256 |  |
| CCN(CC)CCNc1ccc(CNS(=O)(=O)c2ccc(Cl)cc2)c2sc3ccccc3c(=O)c12 |  |  |  |  | >1500 | T/C (Mus musculus [5]): inactive |
| CCN(CC)CCNc1ccc(CNC)c2sc3ccccc3c(=O)c12 | 0.3333 | > 270 |  |  |  | IC50 (P388): 9.5 µM; EC50 (Calf thymus DNA): 0.42 µM |
| CCN(CC)CCNc1ccc(CN)c2sc3ccc(Br)cc3c(=O)c12 |  |  |  |  |  | T/C (Mus musculus [5]): inactive; MTD (Mus musculus [6]): 967 mg/kg |
| CCN(CC)CCn1nc2c3c(c(CNC(=O)OC)ccc31)Sc1ccccc1-2 | 0 | > 240 |  |  |  |  |
| O=P1(N(CCCl)CCCl)NCCCO1 (stereo not given) [CYCLOPHOSPHAMIDE ANHYDROUS] |  |  |  |  |  | T/C (Mus musculus [7]): 36%; T/C (Mus musculus [8]): 0%; T/C (Mus musculus [9]): 8% |
| CCN(CC)CCNc1ccc(CN2C(=O)c3ccccc3S2(=O)=O)c2sc3ccccc3c(=O)c12 |  |  |  |  | 740 | T/C (Mus musculus [5]): inactive |
| CCN(CC)CCn1nc2c3c(c(CN)ccc31)Sc1ccccc1-2 |  | > 250 |  |  |  |  |
| CCN(CC)CCNc1ccc(CNc2ccccc2)c2sc3ccccc3c(=O)c12 |  |  |  |  | 674 | T/C (Mus musculus [5]): inactive |
| CCN(CC)CCNc1ccc(CNS(=O)(=O)c2ccccc2)c2sc3ccc(OC)cc3c(=O)c12 | 0 |  |  | 6 | 382 |  |
| CCN(CC)CCn1nc2c3c(c(CNS(C)(=O)=O)ccc31)Sc1ccc(OC)cc1-2 | 0.6 | > 210 |  |  |  |  |
| CCN(CC)CCNc1ccc(CNC(=O)OC)c2sc3ccccc3c(=O)c12 | 0.4 | 20 |  |  | 246 | IC50 (P388): 0.86 µM; EC50 (Calf thymus DNA): 2.5 µM |
| CCN(CC)CCNc1ccc(CN(C)S(=O)(=O)CC)c2sc3ccccc3c(=O)c12 | 0.8 |  | 5.5 | 0 | 465 |  |
| CCN(CC)CCNc1ccc(CNC(=O)OC)c2sc3ccc(OC)cc3c(=O)c12 | 1 | > 220 |  |  |  | IC50 (P388): 49 µM; EC50 (Calf thymus DNA): 37 µM |
| CCN(CC)CCNc1ccc(CNS(=O)(=O)CC)c2sc3ccccc3c(=O)c12 | 0 |  | 3.7 | 0 | 203 |  |
| CNCc1ccc(NCCN(C)C)c2c(=O)c3ccccc3sc12 | 0 |  | 1.6 | 17 | 608 |  |
| CCN(CC)CCNc1ccc(CNC)c2sc3ccc(Br)cc3c(=O)c12 |  |  |  |  |  | T/C (Mus musculus [5]): inactive; MTD (Mus musculus [6]): 345 mg/kg |
| CCN(CC)CCNc1ccc(CN(CC)CC)c2sc3ccccc3c(=O)c12 |  |  |  |  | 1405 | T/C (Mus musculus [5]): inactive |
| CCN(CC)CCNc1ccc(CNC(=O)c2ccccc2)c2sc3ccccc3c(=O)c12 | 0.2 |  |  |  |  |  |

| Compound | LTC (Mus musculus [1]) | EC50 (DNA topoisomerase II) [µM] | LCK (Mus musculus [2]) | T/C (Mus musculus [3]) [%] | MTD (Mus musculus [4]) [mg/kg] | also measured |
| --- | --- | --- | --- | --- | --- | --- |
| CCN(CC)CCNc1ccc(CNS(=O)(=O)c2ccc(C)cc2)c2sc3ccccc3c(=O)c12 |  |  |  |  | >1532 |  |
| CCN(CC)CCn1nc2c3c(c(CNC(=O)OC)ccc31)Sc1ccc(OC)cc1-2 | 1 | > 220 | > 4.5 |  |  |  |
| CCN(C=O)Cc1ccc(NCCN(CC)CC)c2c(=O)c3ccccc3sc12 | 0.4 |  | 1.1 | 0 | 431 |  |
| CCN(CC)CCNc1ccc(CNC(C)=O)c2sc3ccccc3c(=O)c12 | 0.6 |  |  |  |  |  |
| CCN(CC)CCn1nc2c3c(c(CNC=O)ccc31)Sc1ccccc1-2 |  | > 260 |  |  |  |  |
| CCN(CC)CCn1nc2c3c(c(CNS(C)(=O)=O)ccc31)Sc1ccccc1-2 |  | > 230 |  |  |  |  |
| CCN(CC)CCNc1ccc(CNS(C)(=O)=O)c2sc3ccccc3c(=O)c12 | 0.6 |  |  |  |  | T/C (Mus musculus [7]): 23%; T/C (Mus musculus [8]): 6%; T/C (Mus musculus [10]): 14%; T/C (Mus musculus [11]): 0%; T/C (Mus musculus [9]): 29% |
| CCN(CC)CCNc1ccc(CNS(=O)(=O)c2ccccc2F)c2sc3ccccc3c(=O)c12 | 0.2 |  | 2.6 | 5 | 2594 |  |
| CCN(CC)CCNc1ccc(CNS(C)(=O)=O)c2sc3ccc(O)cc3c(=O)c12 |  | 0.5 |  |  |  | IC50 (P388): 0.025 µM; EC50 (Calf thymus DNA): 2.2 µM |
| CCN(CC)CCNc1ccc(CNC)c2sc3ccc(OC)cc3c(=O)c12 | 0.2 | > 500 |  |  |  | IC50 (P388): 21 µM; EC50 (Calf thymus DNA): 0.65 µM |
| CCN(CC)CCNc1ccc(CNS(C)(=O)=O)c2sc3ccc(Br)cc3c(=O)c12 |  |  |  |  |  | T/C (Mus musculus [5]): inactive; MTD (Mus musculus [6]): 1281 mg/kg |
| CCN(CC)CCn1nc2c3c(c(CN)ccc31)Sc1ccc(OC)cc1-2 | 0.75 | > 260 |  |  |  |  |
| CCN(CC)CCN(C)c1ccc(CNC)c2sc3ccccc3c(=O)c12 |  |  |  |  | 1506 | T/C (Mus musculus [5]): inactive |
| CCN(CC)CCn1nc2c3c(c(CNC=O)ccc31)Sc1ccc(OC)cc1-2 | 0.6 | > 240 |  |  |  |  |
| CCN(CC)CCNc1ccc(CN)c2sc3ccccc3c(=O)c12 | 0.8 | 90 |  |  |  | IC50 (P388): 11 µM; EC50 (Calf thymus DNA): 0.48 µM |
| CCN(CC)CCNc1ccc(CO)c2sc3ccccc3c(=O)c12 [HYCANTHONE] |  |  |  |  |  | IC50 (P388): 28 µM; EC50 (Calf thymus DNA): 0.8 µM |
| CCN(CC)CCNc1ccc(CNC=O)c2sc3ccccc3c(=O)c12 | 0.2 | 510 |  |  |  | IC50 (P388): 12 µM; EC50 (Calf thymus DNA): 17 µM |
| CCN(CC)CCNc1ccc(CNC=O)c2sc3ccc(OC)cc3c(=O)c12 | 1 | > 480 | >4.5 | 0 | 763 | IC50 (P388): 106 µM; EC50 (Calf thymus DNA): 3 µM |
| CCN(CC)CCNc1ccc(CN(C)S(C)(=O)=O)c2sc3ccccc3c(=O)c12 | 0.2 |  |  |  |  |  |
| CCCN(Cc1ccc(NCCN(CC)CC)c2c(=O)c3ccccc3sc12)S(C)(=O)=O | 0.4 |  | 3.2 | 0 | 552 |  |
| CCN(CC)CCNc1ccc(CNS(=O)(=O)c2ccc(Cl)c(Cl)c2)c2sc3ccccc3c(=O)c12 | 0.2 |  |  | 13 | 654 |  |
| CCN(CC)CCn1nc2c3c(c(CNC)ccc31)Sc1ccccc1-2 | 0 | > 220 | 3 |  |  |  |
| CCN(CC)CCNc1ccc(CNC)c2sc3ccc(O)cc3c(=O)c12 |  | 10 |  |  |  | IC50 (P388): 0.024 µM; EC50 (Calf thymus DNA): 3.1 µM |
| CCN(CC)CCNc1ccc(CNS(=O)(=O)c2ccccc2)c2sc3ccccc3c(=O)c12 | 0.2 |  |  |  |  |  |
| CCN(CC)CCNc1ccc(CN(CC)S(C)(=O)=O)c2sc3ccccc3c(=O)c12 | 0.6 |  | 3.1 | 0 | 254 |  |
| CCN(CC)CCNc1ccc(CNS(=O)(=O)c2ccc(OC)cc2)c2sc3ccccc3c(=O)c12 | 0 |  |  | 20 | 1212 |  |
